Source: ChEMBL document CHEMBL1129970, “Biologically active conformer of the effector region of human C5a and modulatory effects of N-terminal receptor binding determinants on activity” (J Med Chem, 1997)

How the values were obtained:
[1] = species: Homo sapiens; test: Tested for the ability to stimulate beta-glucuronidase release from human polymorphonuclear cells (PMN) (n=4); type: functional
Procedure, shortened: (§1)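 Human PMNs pretreated with cytochalasin B (5 μg/mL, 10 min, 37 °C), then 10⁶ cells stimulated for 60 min at 37 °C. β-Glucuronidase in the supernatant is assayed with 0.01 M p-nitrophenyl β-D-glucuronide (0.1 M acetate, pH 4, 18 h) in triplicate. Reaction stopped with glycine pH 10 and read at 415 nm. pD2 is taken from dose–response curves against the C5a EC50. Efficacy is given relative to C5a maximum (100%).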

[2] = species: Homo sapiens; test: Relative potency of peptide for human fetal artery was determined; type: functional
Procedure, shortened: (§2)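 Human fetal artery smooth muscle contraction; full dose–response curves for recombinant human C5a or each peptide in the same tissue preparation. EC50 is the concentration giving 50% of the maximal response, read relative to the C5a maximum. pD2 = −log EC50 (M), averaged per peptide ± SE. Log potency ratio pD2(C5a) − pD2(peptide) is computed within each experiment. Relative potency = antilog(−Δ) × 100.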

[3] = species: Homo sapiens; test: Log potency ratio [pD2(C5a)-pD2(peptide)] was determined in human fetal artery; type: functional; procedure, shortened: as §2
[4] = species: Homo sapiens; test: Relative potency of peptide to stimulate beta-glucuronidase release from human polymorphonuclear cells (PMN) (n=4); type: functional; procedure, shortened: as §1
[5] = species: Homo sapiens; test: Log potency ratio [pD2(C5a)-pD2(peptide)] was determined in human polymorphonuclear cells (PMN) (n=4); type: functional; procedure, shortened: as §1
[6] = species: Homo sapiens; test: Maximum efficacy relative to C5a (100%) for human polymorphonuclear cells (PMN) was determined (n=4); type: functional; procedure, shortened: as §1
[7] = Selectivity of peptide was determined from antilog[pD2(fetal artery)-pD2 (PMN enzyme release)] (n=10); type: functional
Procedure, shortened: (§3)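 Selectivity = antilog[pD2(fetal artery) − pD2(PMN β-glucuronidase release)]. pD2 values come from full dose–response curves in each assay, each generated alongside C5a.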

[8] = species: Homo sapiens; test: Spasmogenic activity was measured by the ability to induce smooth muscle contraction in human fetal artery; type: functional, Muscle tissue; procedure, shortened: as §2
[9] = species: Homo sapiens; test: Effective concentration to stimulate beta-glucuronidase release from human polymorphonuclear cells (PMN) (n=4); type: functional; procedure, shortened: as §1
[10] = species: Homo sapiens; test: Effective concentration to induce smooth muscle contraction in human fetal artery; type: functional; conditions: Muscle tissue; procedure, shortened: as §2
[11] = Selectivity of peptide was determined from antilog[pD2(fetal artery)-pD2 (PMN enzyme release)] (n=12); type: functional; procedure, shortened: as §3
[12] = species: Homo sapiens; test: Maximum efficacy relative to C5a (100%) for human polymorphonuclear cells (PMN) was determined (n=5); type: functional; procedure, shortened: as §1
[13] = species: Homo sapiens; test: Tested for the ability to stimulate beta-glucuronidase release from human polymorphonuclear cells (PMN) (n=5); type: functional; procedure, shortened: as §1
[14] = species: Homo sapiens; test: Log potency ratio [pD2(C5a)-pD2(peptide)] was determined in human polymorphonuclear cells (PMN) (n=5); type: functional; procedure, shortened: as §1
[15] = Selectivity of peptide was determined from antilog[pD2(fetal artery)-pD2 (PMN enzyme release)] (n=11); type: functional; procedure, shortened: as §3
[16] = species: Homo sapiens; test: Relative potency of peptide to stimulate beta-glucuronidase release from human polymorphonuclear cells (PMN) (n=5); type: functional; procedure, shortened: as §1
[17] = species: Homo sapiens; test: Tested for inhibition of binding of [125I]C5a to intact human polymorphonuclear cells (PMN) (n=3); type: functional
Procedure, shortened: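 Competition binding on freshly isolated intact human PMNs (0.25 × 10⁶) with 20 pM [¹²⁵I]C5a plus unlabeled C5a or peptide. Buffer is 50 mM HEPES, 1 mM CaCl₂, 5 mM MgCl₂, 0.5% BSA. Incubation 60 min at 4 °C, then filtration, ice-cold washes and gamma counting, triplicates. Nonspecific binding defined with 1 mM peptide or 100 nM C5a. Relative affinity = antilog[−(log IC50 C5a − log IC50 peptide)] × 100. The potency/binding ratio is EC50 divided by the binding IC50.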

EC50 [9] [µM] | EC50 [10] [µM] | SMILES | Potency [2] [%] | Mean log concentration ratio [3] | pD2 [8] | other results
 |  | CSCC[C@H](NC(=O)[C@@H]1CCCN1C(=O)[C@H](CCCCN)NC(=O)[C@H](Cc1ccccc1)NC(=O)[C@H](CO)NC(=O)[C@H](Cc1ccc(O)cc1)NC(=O)[C@H](CCCCN)NC(=O)CNC(=O)[C@H](CCCCN)NC(=O)CNC(=O)[C@@H](N)CCCCN)C(=O)N1CCC[C@H]1C(=O)N[C@@H](CC(C)C)C(=O)N[C@H](C)C(=O)N[C@@H](CCCN=C(N)N)C(=O)O | 6.2 | 1.2 | 6.81 | pD2 [1]: 5.4; Potency [4]: 0.9%; Mean log concentration ratio [5]: 2.05; C5a max [6]: 198%; Selectivity [7]: 26
9.3 | 0.1 | CSCC[C@H](NC(=O)[C@@H]1CCCN1C(=O)[C@H](CCCCN)NC(=O)[C@H](Cc1ccccc1)NC(=O)[C@H](CO)NC(=O)[C@H](Cc1ccc(O)cc1)NC(C)=O)C(=O)N1CCC[C@H]1C(=O)N[C@@H](CC(C)C)C(=O)N[C@H](C)C(=O)N[C@@H](CCCN=C(N)N)C(=O)O |  |  |  | 
7.2 | 0.2 | CSCC[C@H](NC(=O)[C@@H]1CCCN1C(=O)[C@H](CCCCN)NC(=O)[C@H](Cc1ccccc1)NC(=O)[C@H](CO)NC(=O)[C@H](Cc1ccc(O)cc1)NC(=O)CCCCCNC(=O)[C@H](Cc1c[nH]c2ccccc12)NC(=O)[C@@H](N)CC(=O)O)C(=O)N1CCC[C@H]1C(=O)N[C@@H](CC(C)C)C(=O)N[C@H](C)C(=O)N[C@@H](CCCN=C(N)N)C(=O)O |  |  |  | 
 |  | CSCC[C@H](NC(=O)[C@@H]1CCCN1C(=O)[C@H](CCCCN)NC(=O)[C@H](Cc1ccccc1)NC(=O)[C@H](CO)NC(=O)[C@H](Cc1ccc(O)cc1)NC(=O)CCCCCNC(=O)[C@H](CCCCN)NC(=O)CNC(=O)[C@H](CCCCN)NC(=O)CNC(=O)[C@@H](N)CCCCN)C(=O)N1CCC[C@H]1C(=O)N[C@@H](CC(C)C)C(=O)N[C@H](C)C(=O)N[C@@H](CCCN=C(N)N)C(=O)O | 10 | 0.99 | 6.98 | Selectivity [11]: 63; pD2 [1]: 5.18; Potency [4]: 0.6%; Mean log concentration ratio [5]: 2.2; C5a max [6]: 173%
4.9 | 0.1 | CSCC[C@H](NC(=O)[C@@H]1CCCN1C(=O)[C@H](CCCCN)NC(=O)[C@H](Cc1ccccc1)NC(=O)[C@H](CO)NC(=O)[C@H](Cc1ccc(O)cc1)NC(=O)CCCCCNC(=O)[C@H](CCCCN)NC(=O)CNC(=O)[C@@H](N)CCCCN)C(=O)N1CCC[C@H]1C(=O)N[C@@H](CC(C)C)C(=O)N[C@H](C)C(=O)N[C@@H](CCCN=C(N)N)C(=O)O |  |  |  | 
 |  | CSCC[C@H](NC(=O)[C@@H]1CCCN1C(=O)[C@H](CCCCN)NC(=O)[C@H](Cc1ccccc1)NC(=O)[C@H](CO)NC(=O)[C@H](Cc1ccc(O)cc1)NC(=O)CCCCCNC(=O)[C@H](Cc1c[nH]c2ccccc12)NC(=O)[C@@H](N)CCCCN)C(=O)N1CCC[C@H]1C(=O)N[C@@H](CC(C)C)C(=O)N[C@H](C)C(=O)N[C@@H](CCCN=C(N)N)C(=O)O | 14 | 0.86 | 7.11 | C5a max [12]: 134%; pD2 [13]: 5.6; Mean log concentration ratio [14]: 1.72; Selectivity [15]: 32; Potency [16]: 1.9%
3.1 | 0.07 | CSCC[C@H](NC(=O)[C@@H]1CCCN1C(=O)[C@H](CCCCN)NC(=O)[C@H](Cc1ccccc1)NC(=O)[C@H](CO)NC(=O)[C@H](Cc1ccc(O)cc1)NC(=O)CCCCCN)C(=O)N1CCC[C@H]1C(=O)N[C@@H](CC(C)C)C(=O)N[C@H](C)C(=O)N[C@@H](CCCN=C(N)N)C(=O)O |  |  |  | IC50 [17]: 5.5 µM
